Our source for the EC50, CC50 and IC50 values is ChEMBL document CHEMBL1158631, “Discovery of novel 1-phenyl-cycloalkane carbamides as potent and selective influenza fusion inhibitors” (Bioorg Med Chem Lett, 2010).

The structures appear in SMILES notation.

Data set [1] can be described thus: Antiviral activity against Influenza A virus (A/Weiss/43 (H1N1)) infected in MDCK cells assessed as inhibition of virus-induced cytopathic effect. The format is functional, organism-based, Influenza A virus (A/Weiss/1943(H1N1)). In a few lines:
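MDCK cells infected with influenza A/Weiss/43 (H1N1). Compounds were titrated at multiple doses after a primary single-dose screen. The read-out was protection from viral cytopathic effect, and EC50 is the concentration inhibiting 50% of cytopathic effect. Values are means of triplicate or of at least duplicate experiments.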

The nature of data set [2]: Cytotoxicity against MDCK cells. The data set is classed as cell-based, Canis lupus familiaris. Conditions: dog; call rule not given here. In a few lines:
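Uninfected MDCK cells were exposed to compounds. CC50 is the concentration inhibiting 50% of MDCK cell growth relative to control.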

Data set [3] is described as follows: Toxicity assessed as haemolysis in chicken RBC. The format is cell-based, Gallus gallus, Erythrocyte.
The mark [4] stands for this setting: Gallus gallus, Erythrocyte, read-out: IC50.

For the compound `CN(C(=O)C1(c2ccccc2)CCCC1)c1ccc(C#N)cc1`, in data set [1], the EC50 amounted to 0.098 µM. In addition, in data set [2], the CC50 is above 100 µM.
On to `O=C(N1CCCCC1)C1(c2ccccc2)CCCC1`, for which the EC50 in data set [1] came to 2.1 µM. This compound also showed a CC50 in data set [2] above 100 µM. Also, in data set [3] (setting [4]), the IC50 was determined as 2.2 µM.
As to `O=C(N1CCOCC1)C1(c2ccccc2)CCCC1`, the EC50 in data set [1] stood at 27.9 µM. The compound also returned a CC50 in data set [2] above 100 µM. Besides, the IC50 result in data set [3] (erythrocyte) is recorded as “Not Active”.
For the compound `CCN(C(=O)C1(c2ccccc2)CCCC1)c1ccccc1`, the EC50 in data set [1] stood at 0.26 µM. For the same compound, it took 56 µM to reach half-maximal cytotoxicity in data set [2] (CC50).
Consider `CC1(C)C[C@H](O)C[C@](C)(CNC(=O)c2cc(Cl)ccc2O)C1`, for which the EC50 in data set [1] turned out to be 0.06 µM. Also, the CC50 in data set [2] is above 50 µM. The IC50 in data set [3] (setting [4]) was 0.53 µM.
Turning to `CN(C(=O)C1(c2ccccc2)CCCC1)c1cccc(Cl)c1`, the EC50 in data set [1] turned out to be 0.46 µM. This compound also showed a CC50 in data set [2] of 17 µM.
As for `CN(C(=O)C1(c2ccccc2)CCCC1)C1CCCCC1`, the EC50 in data set [1] came out at 0.45 µM. It took 21 µM to reach half-maximal cytotoxicity in data set [2] (CC50).
As to `CN(C(=O)C1(c2cccc(C(F)(F)F)c2)CCCC1)c1ccccc1`, the EC50 in data set [1] came out at 2.26 µM. The compound further gave a CC50 in data set [2] of 20 µM.
`CN(C(=O)C1(c2ccccc2)CCCC1)c1ccc(C(F)(F)F)cc1`: in data set [1], the EC50 turned out to be 2.12 µM. The CC50 in data set [2] stood at 21 µM.
For `O=C(N1CCCc2ccccc21)C1(c2ccccc2)CCCC1`, the EC50 in data set [1] was above 100 µM. Besides, the CC50 in data set [2] was found to be 24 µM.
In the case of `O=C(N(CCO)c1ccccc1)C1(c2ccccc2)CCCC1`, the EC50 in data set [1] came out at 0.58 µM. The same compound showed a CC50 in data set [2] of 79 µM.
With `CN(C(=O)C1(c2ccccc2)CCCC1)c1ccccc1Cl`, the EC50 in data set [1] was found to be 0.18 µM. The compound further registered a CC50 in data set [2] of 23 µM.
Regarding `CN(C(=O)C1(c2ccccc2)CCCC1)c1ccc(Cl)cc1`, the EC50 in data set [1] worked out at 0.08 µM. For the same compound, the CC50 in data set [2] came out at 20 µM.
Turning to `CN(C(=O)C1(c2ccccc2)CCCC1)c1ccccc1`, the EC50 in data set [1] stood at 0.24 µM. The same compound had a CC50 in data set [2] of 52 µM.
Regarding `CN(C(=O)C1(c2ccc(Cl)cc2)CCCCC1)c1ccccc1`, the EC50 in data set [1] was above 10 µM. In addition, the CC50 in data set [2] was found to be 7.4 µM.
`COc1ccc(C2(C(=O)N(C)c3ccccc3)CCCC2)cc1`: the EC50 in data set [1] turned out to be 0.75 µM. For the same compound, it took 69 µM to reach half-maximal cytotoxicity in data set [2] (CC50).
Take `CN(C(=O)C1(c2ccccc2)CCCC1)c1cccc(C#N)c1`: the EC50 in data set [1] came out at 0.73 µM. The compound also came in with a CC50 in data set [2] of 56 µM.
As for `CN(C(=O)C1(c2ccc(Cl)cc2)CC1)c1ccccc1`, in data set [1], the EC50 was 1.86 µM. The midpoint of cytotoxicity in data set [2], the CC50, lay at 49 µM.
For the compound `COC(=O)[C@@]1(C)CCC[C@]2(C)c3cc(OC)ccc3C(=O)C[C@@H]12`, the EC50 in data set [1] was found to be 0.89 µM. Further, in data set [2], the CC50 turned out to be 67 µM. Moreover, the IC50 in data set [3] (setting [4]) worked out at 3.2 µM.
Regarding `O=C(Nc1ccccc1)C1(c2ccccc2)CCCC1`, in data set [1], the EC50 was above 100 µM. For the same compound, the CC50 in data set [2] is above 100 µM.
As to `CN(C(=O)C1(c2ccc(Cl)cc2)CCCC1)c1ccccc1`, in data set [1], the EC50 was 0.19 µM. Moreover, the midpoint of cytotoxicity in data set [2], the CC50, lay at 21 µM.
`CN(C(=O)C1(c2ccccc2)CCCC1)c1cccnc1`: the 50% effective concentration (EC50) in data set [1] worked out at 16.4 µM. Further, in data set [2], the CC50 is above 100 µM.
Regarding `CN(C(=O)C1(c2ccc(Cl)cc2)CCC1)c1ccccc1`, in data set [1], the EC50 was found to be 0.27 µM. For the same compound, the CC50 in data set [2] worked out at 24 µM.
